Compound activity (PubChem)
An excerpt weighted towards active compounds, which were near 2.6% of everything screened.
PRMT1 FP inh: PRMT1 methyltransferase inhibitors, primary screen, biochemical, fluorescence polarization; 370,000 compounds, 1.3% hits; inhibition, % at 2.79 µM; recombinant PRMT1, activity-based probe fluorescence polarization; AID 652257, 2013; Protein arginine N-methyltransferase 1 (Homo sapiens), Q99873;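 active = inhibition above about 21% made by adding two undisclosed values, limit read from the data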
TDP2 absorb: human TDP2 enzyme inhibitors, primary screen, biochemical, epi absorbance, recombinant enzyme; Tyrosyl-DNA phosphodiesterase 2 (Homo sapiens), O95551; T5PNP hydrolysis, p-nitrophenol absorbance 415 nm; inhibition, % at 12.8 µM; 370,000 compounds, 0.34% hits; AID 720702, 2013;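 active = inhibition above the mean of all tested compounds plus 3 SD, set per campaign, cut at about 25% in these data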;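 also: 0% = DMSO with enzyme and 100% = buffer with substrate but no TDP2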
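Assay system: Recombinant human TDP2 | Quantity: 120 nM TDP2 per well | Incubation: 2 h at 37 °C | Signal: Epi absorbance | Evaluation: Percent inhibition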
GSTO1 counter: inhibitors of recombinant GSTO1, primary screen, counter-screen for RBBP9 inhibitor project, biochemical, fluorescence polarization; inhibition, % at 5.96 µM; Glutathione S-transferase omega-1 (Homo sapiens), P78417; AID 1974, 2009; activity-based probe fluorescence polarization; 300,000 compounds, 1.1% hits;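 active = inhibition above the campaign mean inhibition plus 3 SD, cut at about 35% in these data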;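 also: 0% = GSTO1-1 with DMSO and 100% = wells lacking GSTO1-1 enzyme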
Apaf-1 inh: inhibitors of human Apaf-1 apoptosome, primary screen, biochemical, DEVD-Rh110 fluorescence, uHTS. Apoptotic protease-activating factor 1 (Homo sapiens), O14727. reconstituted apoptosome caspase-3 activity. inhibition, % at 20 µM. 330,000 compounds, 0.71% hits; active = inhibition of at least 40% at 20 µM;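 also: plate controls were DMSO wells for no effect and DEVD-CHO caspase inhibitor wells for full effect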
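Material: reconstituted apoptosome with Apaf-1, cytochrome c, caspase-9, procaspase-3, dATP. Technique: Rh110 fluorescence intensity. Buffer or medium: pH 7.5 Hepes buffer with CHAPS, BSA, DTT. Times: 30 min plus 50 min, RT.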
PAD4 inh: human PAD4 inhibitors, primary screen, biochemical, fluorescence polarization, 1536-well format. Protein-arginine deiminase type-4 (Homo sapiens), Q9UM07. recombinant PAD4, RCA probe fluorescence polarization. inhibition, % at 6.36 µM. 330,000 compounds, 0.41% hits;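 active = percent inhibition above a cutoff equal to the mean of all tested compounds plus 3 SD, cut at about 15% in these data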;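 also: 0% = PAD4 with RCA probe and DMSO and 100% = probe without PAD4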
Target sequence (Q9UM07 whole entry, looked up): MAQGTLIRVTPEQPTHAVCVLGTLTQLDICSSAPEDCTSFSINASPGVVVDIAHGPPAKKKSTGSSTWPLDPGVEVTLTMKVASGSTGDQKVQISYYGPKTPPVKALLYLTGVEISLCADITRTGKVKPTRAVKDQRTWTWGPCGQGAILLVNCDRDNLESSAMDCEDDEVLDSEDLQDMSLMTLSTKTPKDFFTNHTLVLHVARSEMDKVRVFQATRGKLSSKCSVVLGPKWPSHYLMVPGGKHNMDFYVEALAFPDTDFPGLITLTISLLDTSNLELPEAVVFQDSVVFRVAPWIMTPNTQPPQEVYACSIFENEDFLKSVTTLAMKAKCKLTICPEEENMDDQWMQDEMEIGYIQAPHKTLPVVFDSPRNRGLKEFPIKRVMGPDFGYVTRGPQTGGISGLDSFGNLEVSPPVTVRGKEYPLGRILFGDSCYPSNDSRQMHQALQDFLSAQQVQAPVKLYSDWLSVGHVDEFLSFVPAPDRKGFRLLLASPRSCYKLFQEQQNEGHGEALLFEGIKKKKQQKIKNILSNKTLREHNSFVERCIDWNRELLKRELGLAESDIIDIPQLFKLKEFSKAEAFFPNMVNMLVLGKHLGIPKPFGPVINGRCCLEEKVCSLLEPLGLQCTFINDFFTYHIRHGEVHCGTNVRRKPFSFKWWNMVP
PRMT1 inh conf: PRMT1 methyltransferase inhibitors, confirmation, biochemical, fluorescence polarization, triplicate | shares compounds with PRMT1 FP inh | recombinant His-PRMT1, activity-based probe fluorescence polarization | inhibition, % at 2.79 µM | 3,300 compounds, 42% hits | AID 687036, 2013;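 active = mean inhibition across replicates above the hit cutoff derived for the earlier primary screen, cut at about 22% in these data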
Numbers without * were called inactive; x = no result shown.

SMILES | PRMT1 FP inh | TDP2 absorb | GSTO1 counter | Apaf-1 inh | PAD4 inh | PRMT1 inh conf
CCNc1nc(NCC)n2c(SCC(=O)Nc3ccc(Br)cc3F)nnc2n1 | 37* | -5 | -1 | 3 | -3 | 15
NC(=O)N/N=C/c1ccc(N2CCOCC2)s1 | 2 | -6 | 3 | 18 | 2 | x
CC(CSc1n[nH]c(=S)s1)c1ccccc1 (centres undefined) | 41* | -1 | x | x | x | 74*
O=C(COc1cc(F)ccc1[N+](=O)[O-])NCCN1C(=O)CSC1=O | 1 | 7 | x | -1 | -1 | x
Cc1ccc2sc(C)[n+](CCC(C)S(=O)(=O)[O-])c2c1 (centres undefined) | 57* | 1 | 3 | -17 | 8 | 31*
Cc1nc2sc(C(c3ccco3)N3CCc4ccccc4C3)c(O)n2n1 (centres undefined) | 45* | -4 | 9 | 5 | 3 | 15
CCC(C)[C@H](NC(=O)[C@@H]1CSC2c3ccccc3C(=O)N21)C(=O)N1CCCCC1 (some centres undefined) | -2 | -11 | 1 | -1 | -3 | x
CN(C)S(=O)(=O)c1cccc(C(=O)C2=C3SC=C(c4ccccc4)N3CC2)c1 | 26* | 2 | -2 | 0 | -4 | 28*
O=C(C1CCCN1S(=O)(=O)c1ccc(F)cc1)N1CCc2ccccc2C1 (centres undefined) | 5 | 4 | x | x | x | x
COc1cc(NC(=O)CSc2ncnc3sc4c(c23)CCCC4)c(C(=O)O)cc1OC | 32* | 2 | -23 | 6 | -2 | 7
COc1ccc(NC(=O)C(c2ccccc2F)n2c(=O)c(-c3cc4ccccc4[nH]3)nc3ccccc32)cc1 (centres undefined) | -2 | 1 | x | x | x | x
O=S(=O)(c1ccc(Oc2ccc(Cl)cc2)nc1)N1CCOCC1 | 4 | -11 | -13 | 8 | -4 | x
CN(C)c1cccc(/C=C2\CC3(OC(=O)c4ccccc4)CCCN2C3)c1 (centres undefined) | 2 | -2 | x | x | x | x
O=C(Sc1cccc2cccnc12)c1ccc(F)cc1 | 27* | -1 | x | -14 | x | 27*
COc1cc(N=c2ssnc2Cl)c(OC)cc1Cl | 94* | 0 | 7 | 5 | 1 | 91*
COc1ccc(C(=O)CSc2nnc(-c3ccco3)n2CC2CCCO2)cc1 (centres undefined) | -1 | -10 | 15 | 1 | -1 | x
Cc1ccc2c(C)c(C(=O)N3CCCCC3CO)oc2c1C (centres undefined) | 7 | -7 | -1 | -8 | -2 | x
COc1ccc(C=C2SC(=S)N(CCCN3CCOCC3)C2=O)c(OC)c1 | 21 | -1 | x | x | x | x
CCOP(=O)(OCC)C(NC(=O)Nc1ccc(Cl)cc1)C(=O)N(CC)CC (centres undefined) | -2 | -7 | 3 | 24 | -6 | x
Cc1ccc(/C=c2\s/c(=C(/C#N)C(=O)N3CCCC3)n(Cc3ccco3)c2=O)s1 | 26* | -8 | 4 | 33 | -4 | 0
CCC(C)[C@H](NC(=O)C1COC(O)([C@H](Cc2ccccc2)NC(=O)[C@@H](NC(=O)OCc2ccccc2)C(C)C)CN1C)C(=O)N[C@H](C(=O)OC)C(C)C (some centres undefined) | 1 | 5 | x | x | x | x
CC(C)(C)c1ccc(O)c(O)c1 | 26* | 0 | x | 1 | -7 | 17
CCOC(=O)C(Sc1nn(C)c(=S)s1)C(C)=O (centres undefined) | 36* | -14 | -5 | -6 | -1 | 1
COC(=O)C1CN(Cc2ccc(OC)cc2)CCS(=O)(=O)N1Cc1cn(Cc2ccc(F)cc2)nn1 (centres undefined) | 2 | -1 | x | x | x | x
CCOc1ccc(N2C(=O)CC(NC3CCCCNC3=O)C2=O)cc1 (centres undefined) | 44* | -4 | 8 | -3 | -6 | 0
SMILES | PRMT1 FP inh | TDP2 absorb | GSTO1 counter | Apaf-1 inh | PAD4 inh | PRMT1 inh conf
CC1(C(=O)NS(=O)(=O)c2ccccc2Cl)CCN1C(=O)COc1ccc(Cl)cc1 (centres undefined) | -1 | 7 | x | x | x | x
Cc1nn(C)c(Sc2ccccc2N)c1[N+](=O)[O-] | 71* | -7 | 3 | 3 | 14 | 52*
O=C(O)C1C2C=CC(O2)C1C(=O)Nc1ccccc1C(F)(F)F (centres undefined) | 85* | -9 | 13 | 8 | -2 | 24*
O=C1CN(C(=O)NCC(=O)N2CCCC2)c2ccccc2N1 | 4 | 0 | -4 | 4 | -2 | x
COc1cc(CNc2ccc3[nH]c(=O)[nH]c3c2)ccc1OCc1ccccc1F | 29* | -4 | -2 | 3 | 0 | 10
O=C(C1CCN(C2CC(=O)N(c3ccc(Cl)cc3)C2=O)CC1)N1CCOCC1 (centres undefined) | 27* | 7 | 18 | 2 | 2 | 10
O=C(N/N=C/C=C\c1ccco1)c1cccs1 | 33* | 16 | 5 | -2 | -2 | 23*
COc1ccc(OC)c(N=c2ssnc2Cl)c1 | 75* | -3 | 6 | 23 | 6 | 81*
N#C/C(=C/c1ccc(N2CCOCC2)o1)c1nc2ccccc2[nH]1 | 38* | -6 | -54 | 12 | -1 | -55
CN(C)c1cccc(/C=C2\CC3(OC(=O)c4ccc(F)cc4)CCCN2C3)c1 (centres undefined) | 2 | -2 | x | x | x | x
CCCN1CCS(=O)(=O)N(Cc2cn(CC(=O)OCC)nn2)C(C(=O)OC)C1 (centres undefined) | 4 | -6 | x | x | x | x
Cc1ccc(Cl)cc1N1CCN(C(=O)c2cc3c(=O)[nH]c4ccccc4c3n2C)CC1 | 1 | 4 | 0 | -5 | -1 | x
C[C@H](O)[C@@H]1CN2CCc3c([nH]c4ccccc34)[C@@H]2C[C@@H]1N(C)C(=S)NCCc1ccccc1 | 49* | -12 | x | x | x | 11
CC1(C)CC(=O)C(C(c2ccc(F)cc2)C2C(=O)CC(C)(C)CC2=O)C(=O)C1 | -5 | 1 | 2 | 6 | -1 | x
CC1=NN(c2ccccc2)C(=O)/C1=C\c1c(C)[nH]n(-c2ccccc2)c1=O | -1 | 8 | -2 | 23 | -2 | x
Cc1cc(=O)cc(C)n1-c1ccc(O)cc1 | -2 | -6 | 9 | -5 | -1 | x
N#Cc1c(SCc2c(Cl)cccc2Cl)nc(N)[nH]c1=S | 43* | -10 | x | -14 | 1 | 11
CCOc1cc(CNn2cn[nH]c2=S)cc(Cl)c1OCc1ccccc1F | 32* | -14 | -6 | 1 | 3 | 5
O=C(C[C@H]1CC[C@@H]2[C@H](COC[C@@H](O)CN2Cc2cccc(F)c2)O1)NCC1CCCCC1 | 0 | 2 | x | x | x | x
CC(C)c1nnc(NC(=O)COc2ccc3c(c2)OCO3)s1 | 2 | -4 | 8 | 4 | -4 | x
N#CC(C#N)=C1C=CC=CN1/C(=C\c1ccccc1Cl)C(=O)c1ccccc1 | 29* | 11 | 6 | x | 4 | 32*
Nc1ccc(Nc2ccccc2)c(S(=O)(=O)O)c1 | 37* | -6 | 23 | 0 | -1 | 13
CCN1CCN(C(c2cc3cccc(C)c3[nH]c2=O)c2nnnn2Cc2ccccc2)CC1 (centres undefined) | 6 | 0 | 8 | -12 | -2 | x
